Experimental data published in ChEMBL document CHEMBL4373711, “Development of 3,5-Dinitrophenyl-Containing 1,2,4-Triazoles and Their Trifluoromethyl Analogues as Highly Efficient Antitubercular Agents Inhibiting Decaprenylphosphoryl-β-d-ribofuranose 2'-Oxidase” (J Med Chem, 2019).
Values after ≈ are worked out from the molar mass of the structure shown. Active and inactive are the calls of the source. No cut-off for these calls is given here.

Key:
Staphylococcus aureus [1] = assay: Antibacterial activity against methicillin-resistant Staphylococcus aureus subsp. aureus ATCC 43300 CCM 4750 at highest concentration measured after 24 to 48 hrs by alamar blue dye based broth microdilution assay; assay type: functional, organism-based
Candida tropicalis = assay: Antifungal activity against Candida tropicalis ATCC 750 CCM 8264 at highest concentration measured after 24 to 48 hrs by alamar blue dye based broth microdilution assay; assay type: functional, organism-based
Mycobacterium kansasii [2] = assay: Antimycobacterial activity against Mycobacterium kansasii CNCTC My 235/80 after 14 days; assay type: functional; conditions: CNCTC My 235/80, 336 h
Summary of the method: (§1)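 Microdilution in Šula's semisynthetic medium; compounds in DMSO at 32–0.03 µM. Inoculum from 1.0 McFarland suspension diluted 10-4. […] Isoniazid and rifampicin as reference drugs.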

Lichtheimia corymbifera = assay: Antifungal activity against Lichtheimia corymbifera CCM 8077 at highest concentration measured after 24 to 48 hrs by alamar blue dye based broth microdilution assay; assay type: functional, organism-based
Klebsiella pneumoniae = assay: Antibacterial activity against Klebsiella pneumoniae at highest concentration measured after 24 to 48 hrs by alamar blue dye based broth microdilution assay; assay type: functional, organism-based
Mycobacterium avium [3] = assay: Antimycobacterial activity against Mycobacterium avium CNCTC My 330/88 after 21 days; assay type: functional; conditions: CNCTC My 330/88, 504 h
Summary of the method: (§2)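 M. avium was tested by microdilution in Šula's semisynthetic medium, with compounds dissolved in DMSO and serially diluted from 1000 down to 1. Inoculum was a 1.0 McFarland suspension diluted 10-5. Plates were incubated at 37 °C and read at 14 and 21 days. […] Isoniazid and rifampicin served as standards.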

Mycobacterium kansasii [4] = assay: Antimycobacterial activity against Mycobacterium kansasii CNCTC My 235/80 after 21 days; assay type: functional; conditions: CNCTC My 235/80, 504 h; summary of the method: as §1
Candida albicans = assay: Antifungal activity against Candida albicans ATCC 24433 CCM 8320 at highest concentration measured after 24 to 48 hrs by alamar blue dye based broth microdilution assay; assay type: functional, organism-based
Staphylococcus aureus [5] = assay: Antibacterial activity against Staphylococcus aureus subsp. aureus ATCC 29213 CCM 4223 at highest concentration measured after 24 to 48 hrs by alamar blue dye based broth microdilution assay; assay type: functional, organism-based
Aspergillus flavus = assay: Antifungal activity against Aspergillus flavus CCM 8363 at highest concentration measured after 24 to 48 hrs by alamar blue dye based broth microdilution assay; assay type: functional, organism-based
Mycobacterium kansasii [6] = assay: Antimycobacterial activity against Mycobacterium kansasii CNCTC My 235/80 after 7 days; assay type: functional; conditions: CNCTC My 235/80, 168 h; summary of the method: as §1
Mycobacterium kansasii [7] = assay: Antimycobacterial activity against Mycobacterium kansasii 6509/96 after 21 days; assay type: functional; conditions: 6509/96, 504 h; summary of the method: as §1
[8] = test system: Staphylococcus epidermidis; assay: Antibacterial activity against Staphylococcus epidermidis at highest concentration measured after 24 to 48 hrs by alamar blue dye based broth microdilution assay; assay type: functional, organism-based
Aspergillus fumigatus = assay: Antifungal activity against Aspergillus fumigatus ATCC 204305 at highest concentration measured after 24 to 48 hrs by alamar blue dye based broth microdilution assay; assay type: functional, organism-based
Mycobacterium kansasii [9] = assay: Antimycobacterial activity against Mycobacterium kansasii 6509/96 after 7 days; assay type: functional; conditions: 6509/96, 168 h; summary of the method: as §1
Pseudomonas aeruginosa = assay: Antibacterial activity against Pseudomonas aeruginosa ATCC 27853 CCM 3955 at highest concentration measured after 24 to 48 hrs by alamar blue dye based broth microdilution assay; assay type: functional, organism-based
Mycobacterium avium [10] = assay: Antimycobacterial activity against Mycobacterium avium CNCTC My 330/88 after 14 days; assay type: functional; conditions: CNCTC My 330/88, 336 h; summary of the method: as §2
Mycobacterium kansasii [11] = assay: Antimycobacterial activity against Mycobacterium kansasii 6509/96 after 14 days; assay type: functional; conditions: 6509/96, 336 h; summary of the method: as §1
Pichia kudriavzevii = assay: Antifungal activity against Candida krusei ATCC 6258 CCM8271 at highest concentration measured after 24 to 48 hrs by alamar blue dye based broth microdilution assay; assay type: functional, organism-based
Escherichia coli = assay: Antibacterial activity against Escherichia coli ATCC 25922 CCM 3954 at highest concentration measured after 24 to 48 hrs by alamar blue dye based broth microdilution assay; assay type: functional, organism-based
[12] = test system: Mycobacterium tuberculosis; assay: Antimycobacterial activity against Mycobacterium tuberculosis H37Rv CNCTC My 331/88 after 21 days; assay type: functional; conditions: H37Rv CNCTC My 331/88, 504 h
Summary of the method: (§3)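 M. tuberculosis strains (H37Rv and clinical MDR/XDR isolates) tested by microdilution in Šula's semisynthetic medium. Compounds were dissolved in DMSO and tested at 32 to 0.03 µM in twofold steps. Inoculum was a 1.0 McFarland suspension diluted 10-3. Plates were incubated at 37 °C and read at 14 and 21 days.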

[13] = test system: Trichophyton interdigitale; assay: Antifungal activity against Trichophyton interdigitale ATCC 9533 CCM 8377 at highest concentration measured after 72 to 120 hrs by alamar blue dye based broth microdilution assay; assay type: functional
Candida parapsilosis = assay: Antifungal activity against Candida parapsilosis ATCC 22019 CCM 8260 at highest concentration measured after 24 to 48 hrs by alamar blue dye based broth microdilution assay; assay type: functional, organism-based
Serratia marcescens = assay: Antibacterial activity against Serratia marcescens at highest concentration measured after 24 to 48 hrs by alamar blue dye based broth microdilution assay; assay type: functional, organism-based
Enterococcus faecalis = assay: Antibacterial activity against Enterococcus faecalis ATCC 29212 CCM 4224 at highest concentration measured after 24 to 48 hrs by alamar blue dye based broth microdilution assay; assay type: functional, organism-based
[14] = test system: Mycobacterium tuberculosis; assay: Antimycobacterial activity against Mycobacterium tuberculosis H37Rv CNCTC My 331/88 after 14 days; assay type: functional; conditions: H37Rv CNCTC My 331/88, 336 h; summary of the method: as §3

Row | Structure (SMILES) | Activity (Staphylococcus aureus [1]) | Activity (Candida tropicalis) | MIC99 (Mycobacterium kansasii [2]) | Activity (Lichtheimia corymbifera) | Activity (Klebsiella pneumoniae) | MIC99 (Mycobacterium avium [3]) | MIC99 (Mycobacterium kansasii [4]) | Activity (Candida albicans) | Activity (Staphylococcus aureus [5]) | Activity (Aspergillus flavus) | MIC99 (Mycobacterium kansasii [6]) | MIC99 (Mycobacterium kansasii [7]) | Activity [8] | Activity (Aspergillus fumigatus) | MIC99 (Mycobacterium kansasii [9]) | Activity (Pseudomonas aeruginosa) | MIC99 (Mycobacterium avium [10]) | MIC99 (Mycobacterium kansasii [11]) | Activity (Pichia kudriavzevii) | Activity (Escherichia coli) | also measured
1 | CCCCCCCCCCCCn1c(SCc2ccccc2)nnc1-c1cc([N+](=O)[O-])cc([N+](=O)[O-])c1 | inactive | inactive | 4 µM (≈ 2.1 µg/mL) | inactive | inactive | 250 µM (≈ 131 µg/mL) | 4 µM (≈ 2.1 µg/mL) | inactive | inactive | inactive | 2 µM (≈ 1.05 µg/mL) | 4 µM (≈ 2.1 µg/mL) | inactive | inactive | 2 µM (≈ 1.05 µg/mL) | inactive | 250 µM (≈ 131 µg/mL) | 4 µM (≈ 2.1 µg/mL) | inactive | inactive | MIC99 [12]: 4 µM (≈ 2.1 µg/mL); Activity [13]: inactive; Activity (Candida parapsilosis): inactive; Activity (Serratia marcescens): inactive; Activity (Enterococcus faecalis): inactive; MIC99 [14]: 2 µM (≈ 1.05 µg/mL)
2 | O=[N+]([O-])c1cc(CSc2nnc(-c3ccccc3)n2Cc2ccc(Cl)cc2Cl)cc([N+](=O)[O-])c1 | inactive | inactive | > 32 µM | inactive | inactive | 250 µM (≈ 129 µg/mL) | > 32 µM | inactive | inactive | inactive | > 32 µM | > 32 µM | inactive | inactive | > 32 µM | inactive | 250 µM (≈ 129 µg/mL) | > 32 µM | inactive | inactive | MIC99 [12]: > 32 µM; Activity [13]: inactive; Activity (Candida parapsilosis): inactive; Activity (Serratia marcescens): inactive; Activity (Enterococcus faecalis): inactive; MIC99 [14]: > 32 µM
3 | O=[N+]([O-])c1cc(CSc2nnc(-c3ccc(O)cc3)n2Cc2ccccc2)cc([N+](=O)[O-])c1 | inactive | inactive | 16 µM (≈ 7.42 µg/mL) | inactive | inactive | 250 µM (≈ 116 µg/mL) | 16 µM (≈ 7.42 µg/mL) | inactive | inactive | inactive | 8 µM (≈ 3.71 µg/mL) | 16 µM (≈ 7.42 µg/mL) | inactive | inactive | 8 µM (≈ 3.71 µg/mL) | inactive | 250 µM (≈ 116 µg/mL) | 16 µM (≈ 7.42 µg/mL) | inactive | inactive | MIC99 [12]: 16 µM (≈ 7.42 µg/mL); Activity [13]: inactive; Activity (Candida parapsilosis): inactive; Activity (Serratia marcescens): inactive; Activity (Enterococcus faecalis): inactive; MIC99 [14]: 16 µM (≈ 7.42 µg/mL)
4 | O=[N+]([O-])c1cc(Cn2c(SCc3ccccc3)nnc2-c2ccccc2)cc([N+](=O)[O-])c1 | inactive | inactive | 8 µM (≈ 3.58 µg/mL) | inactive | inactive | > 1000 µM | 16 µM (≈ 7.16 µg/mL) | inactive | inactive | inactive | 4 µM (≈ 1.79 µg/mL) | 16 µM (≈ 7.16 µg/mL) | inactive | inactive | 8 µM (≈ 3.58 µg/mL) | inactive | > 1000 µM | 16 µM (≈ 7.16 µg/mL) | inactive | inactive | MIC99 [12]: 16 µM (≈ 7.16 µg/mL); Activity [13]: inactive; Activity (Candida parapsilosis): inactive; Activity (Serratia marcescens): inactive; Activity (Enterococcus faecalis): inactive; MIC99 [14]: 8 µM (≈ 3.58 µg/mL)
5 | CCCCCCCCCCCCn1c(SCc2cc([N+](=O)[O-])cc([N+](=O)[O-])c2)nnc1-c1ccccc1 | inactive | inactive | 2 µM (≈ 1.05 µg/mL) | inactive | inactive | 250 µM (≈ 131 µg/mL) | 4 µM (≈ 2.1 µg/mL) | inactive | inactive | inactive | 2 µM (≈ 1.05 µg/mL) | 4 µM (≈ 2.1 µg/mL) | inactive | inactive | 2 µM (≈ 1.05 µg/mL) | inactive | 250 µM (≈ 131 µg/mL) | 4 µM (≈ 2.1 µg/mL) | inactive | inactive | MIC99 [12]: 4 µM (≈ 2.1 µg/mL); Activity [13]: inactive; Activity (Candida parapsilosis): inactive; Activity (Serratia marcescens): inactive; Activity (Enterococcus faecalis): inactive; MIC99 [14]: 2 µM (≈ 1.05 µg/mL)
6 | O=[N+]([O-])c1cc(Cn2c(SCc3ccc(Cl)c(Cl)c3)nnc2-c2ccccc2)cc([N+](=O)[O-])c1 | inactive | inactive | 8 µM (≈ 4.13 µg/mL) | inactive | inactive | 250 µM (≈ 129 µg/mL) | 16 µM (≈ 8.26 µg/mL) | inactive | inactive | inactive | 4 µM (≈ 2.07 µg/mL) | 16 µM (≈ 8.26 µg/mL) | inactive | inactive | 8 µM (≈ 4.13 µg/mL) | inactive | 250 µM (≈ 129 µg/mL) | 16 µM (≈ 8.26 µg/mL) | inactive | inactive | MIC99 [12]: 16 µM (≈ 8.26 µg/mL); Activity [13]: inactive; Activity (Candida parapsilosis): inactive; Activity (Serratia marcescens): inactive; Activity (Enterococcus faecalis): inactive; MIC99 [14]: 8 µM (≈ 4.13 µg/mL)
7 | CCCCCCc1nnc(SCc2cc([N+](=O)[O-])cc([N+](=O)[O-])c2)n1Cc1ccccc1 | inactive | inactive | 2 µM (≈ 0.911 µg/mL) | inactive | inactive | 250 µM (≈ 114 µg/mL) | 2 µM (≈ 0.911 µg/mL) | inactive | inactive | inactive | 1 µM (≈ 0.456 µg/mL) | 4 µM (≈ 1.82 µg/mL) | inactive | inactive | 2 µM (≈ 0.911 µg/mL) | inactive | 250 µM (≈ 114 µg/mL) | 4 µM (≈ 1.82 µg/mL) | inactive | inactive | MIC99 [12]: 2 µM (≈ 0.911 µg/mL); Activity [13]: inactive; Activity (Candida parapsilosis): inactive; Activity (Serratia marcescens): inactive; Activity (Enterococcus faecalis): inactive; MIC99 [14]: 2 µM (≈ 0.911 µg/mL)
8 | O=[N+]([O-])c1cc(CSc2nnc(-c3ccccc3)n2Cc2ccccc2)cc(C(F)(F)F)c1 | inactive | inactive | > 32 µM | inactive | inactive | 250 µM (≈ 118 µg/mL) | > 32 µM | inactive | inactive | inactive | > 32 µM | > 32 µM | inactive | inactive | > 32 µM | inactive | 250 µM (≈ 118 µg/mL) | > 32 µM | inactive | inactive | MIC99 [12]: 32 µM (≈ 15.1 µg/mL); Activity [13]: inactive; Activity (Candida parapsilosis): inactive; Activity (Serratia marcescens): inactive; Activity (Enterococcus faecalis): inactive; MIC99 [14]: 16 µM (≈ 7.53 µg/mL)
